Published values collected from several papers.
Compare with care: the assays were run in different laboratories.
Target: Sigma intracellular receptor 2 (Tmem97, Rattus norvegicus, UniProt Q5U3Y7)
Effect on: ligand displacement
Technique: radioligand
Residues used in one study (Q5U3Y7 1-176): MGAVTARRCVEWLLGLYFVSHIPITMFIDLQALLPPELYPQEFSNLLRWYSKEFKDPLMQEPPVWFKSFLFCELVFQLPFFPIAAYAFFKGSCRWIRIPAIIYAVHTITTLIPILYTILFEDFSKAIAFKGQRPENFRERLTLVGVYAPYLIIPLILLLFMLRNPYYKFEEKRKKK

| SMILES | setting | Ki [nM] |
| --- | --- | --- |
| CN(C)C(=S)N/N=C1/C(=O)Nc2ccccc21 | cell membranes | > 10000 |
| COc1cc2c(cc1OC)CN(CCCCn1ccc3c(OC)cccc31)CC2 | cell membranes | 7.73 |
| O=C(NCCN1CCCCC1)c1ccc(OCCCF)c(Br)c1 | cell membranes | 28.3 |
| COc1ccc(CCC(C)N2CCc3cc(OC)c(OC)cc3C2)cc1 (stereo not shown) | – | 0.59 |
| O=C(NCCN1CCCCC1)c1ccc(O)c(Br)c1 | cell membranes | > 10000 |
| COc1cc2c(cc1OC)CN(C(C)CCc1ccc(O)cc1)CC2 (stereo not shown) | – | 4.92 |
| COc1ccc2ccn(CCCCN3Cc4cc(OC)c(OC)cc4C3)c2c1 | cell membranes | 9.46 |
| O=C(NCCN1CCCCC1)c1cc(Br)ccc1OCCCF | cell membranes | 92.9 |
| COc1ccc2c(ccn2CCCCN2CCc3cc(OC)c(OC)cc3C2)c1 | cell membranes | 4.4 |
| COc1cc2c(cc1OC)C(=O)N(CCCCN1C(=O)/C(=N\NC(=S)N(C)C)c3ccccc31)CC2 | cell membranes | > 10000 |
